Source: PubChem
hERG rescue – hERG (human) protection from proarrhythmic block; CHO-hERG, FluxOR thallium flux, dofetilide IC70 present; activation (rescue from dofetilide block), less the hit threshold, % at 10 µM; 310,000 compounds, 0.51% hits;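 active = activation above the mean of controls blocked by dofetilide plus 5 SD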;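 also: thallium influx through hERG after potassium depolarization seen as dye fluorescence rise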
KCNQ1 pot – potentiates or activates the human KCNQ1 potassium channel. B-score at 10 µM. CHO-K1 KCNQ1, thallium flux FluxOR fluorescence; stronger effect = higher value. 310,000 compounds, 0.35% hits;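 active = fluorescence ratio B-score, a plate-corrected score, at least three library SD, with initial intensity B-score within 5 SD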
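Schedule – 37 °C overnight plating, 90-min dark dye load, 20-min compound pretreatment · System – stable KCNQ1 CHO-K1 line · Probe or stimulus – thallium- and potassium-containing depolarizing buffer · Measured by – kinetic FluxOR fluorescence, 10 s baseline plus 110 s post-stimulus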
Kir21 block – inhibitors of mouse Kir2.1 inward-rectifier potassium channel; P35561; B-score at 10 µM; 310,000 compounds, 0.85% hits; HEK293-Kir2.1, FluxOR thallium flux fluorescence; stronger effect = lower value; AID 1672;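 active = fluorescence ratio B-score at or below minus 3 SD of library scores, with starting-brightness B-score within 2 SD, cut at about -4.2 in these data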;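 also: channel flux triggered by added potassium and thallium sulfate stimulus; B-score of peak minus minimum fluorescence over baseline after thallium stimulus; more negative B-score means stronger Kir2.1 block with less thallium influx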
KCNK9 block – blocks the human KCNK9 two-pore domain potassium channel; 310,000 compounds, 1.2% hits; HEK293 KCNK9, FluxOR thallium flux fluorescence; stronger effect = lower value; B-score at 10 µM; Q9NPC2;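 active = ratio B-score over 3 SD below the library mean, with starting fluorescence within 5 SD of its mean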;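 also: negative B-score means less thallium flux so channel inhibition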
KCNQ1 inh – blocks the human KCNQ1 potassium channel | CHO-K1 KCNQ1, FluxOR thallium flux fluorescence; stronger effect = higher value | B-score at 10 µM | 310,000 compounds, 1.3% hits | AID 2642;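 active = compounds whose thallium flux B-score, printed positive for inhibition, exceeds three library SD while starting fluorescence stays within three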;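 also: channel opened by potassium depolarization with thallium stimulus after 20 min compound exposure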
KCNK3 inh – human KCNK3 channel inhibition, primary screen; O14649; B-score at 10 µM; 340,000 compounds, 0.84% hits; CHO-KCNK3 thallium flux, FluxOR fluorescence; stronger effect = lower value;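 active = B-score under library mean minus 4 SD, starting fluorescence ratio at most library mean plus 5 SD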;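 also: more negative B-score means stronger inhibition of thallium flux through KCNK3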
Target sequence (O14649 whole entry, looked up): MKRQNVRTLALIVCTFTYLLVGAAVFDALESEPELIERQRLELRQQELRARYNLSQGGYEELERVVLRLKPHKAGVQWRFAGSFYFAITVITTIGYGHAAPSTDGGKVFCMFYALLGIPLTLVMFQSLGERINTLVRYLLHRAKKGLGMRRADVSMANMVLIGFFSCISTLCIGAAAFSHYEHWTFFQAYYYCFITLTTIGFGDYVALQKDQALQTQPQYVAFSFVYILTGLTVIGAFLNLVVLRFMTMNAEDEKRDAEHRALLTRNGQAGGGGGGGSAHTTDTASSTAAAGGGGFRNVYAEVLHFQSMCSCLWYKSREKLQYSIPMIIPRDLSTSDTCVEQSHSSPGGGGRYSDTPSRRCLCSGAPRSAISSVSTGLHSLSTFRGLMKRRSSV
KCNK9 block conf – human KCNK9 inhibitor confirmation | AID 492992 | 4,900 compounds, 43% hits | shares compounds with KCNK9 block | HEK293 KCNK9 cells, FluxOR thallium flux fluorescence | inhibition, % at 10 µM;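 active = thallium signal inhibited by more than 5 SD of the compound-free buffer control wells, on both duplicate plates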;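 also: 0% = assay buffer control wells without compound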
Kir21 sel – mouse Kir2.1 off-target activity of KCNK9 modulators; shares compounds with KCNK9 block; Kir2.1 cells, FluxOR thallium flux fluorescence; inhibition, % at 10 µM; 4,900 compounds, 4% hits; AID 492993;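 active = thallium signal drop more than 5 SD beyond the mean of the no-compound control wells, seen in both duplicate plates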;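 also: signal is fluorescence rise after thallium addition divided by baseline fluorescence; plate controls were assay buffer only for no effect and full block by chlorpromazine control for full effect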
KCNK9 uninduced – second check of KCNK9 modulator effects in non-induced HEK293 cells | AID 492997 | shares compounds with KCNK9 block | 4,900 compounds, 40% hits | inhibition, % at 10 µM | FluxOR thallium flux;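 active = thallium signal drop beyond 5 SD of the untreated control mean, on both duplicate plates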;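 also: plate controls were buffer only IC0 wells for no effect and SID17386958 at its maximal inhibitory level for full effect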
An asterisk follows results filed as active. Shown are actives, neighbours in structure and some others; about 3.7% of the full set was active somewhere.

`Cc1ccc(-c2nnc(SCC(=O)NC3CCCC3)n2N)cc1` gave KCNK3 inh inactive.
`CC1=NNC(=O)C1Cc1ccc(F)cc1` (stereo not drawn) gave hERG rescue -4, KCNQ1 pot inactive, Kir21 block 0.01, KCNK9 block inactive, KCNQ1 inh inactive and KCNK3 inh inactive.
Cc1cccc(-c2noc(CN(C(=O)C34CC5CC(CC(C5)C3)C4)C(C)C)n2)c1 was read as hERG rescue -2, KCNQ1 pot inactive, Kir21 block 0.33, KCNK9 block inactive, KCNQ1 inh inactive, KCNK3 inh inactive, KCNK9 block conf inactive, Kir21 sel inactive and KCNK9 uninduced inactive.
COCC1CCCCN1C(=O)c1cc(COc2ccc3ncccc3c2)on1 (stereo not drawn) was read as hERG rescue -14, KCNQ1 pot inactive, Kir21 block -0.65, KCNK9 block inactive, KCNQ1 inh inactive and KCNK3 inh inactive.
For Cc1ccc(N(CC(=O)NCc2ccccc2)C(=O)CCC(=O)Nc2ccccn2)cc1 the results were hERG rescue -4, KCNQ1 pot inactive, Kir21 block -0.41, KCNK9 block inactive, KCNQ1 inh inactive and KCNK3 inh inactive.
`Cn1c(=O)c2c(ncn2CC(=O)OCC(=O)NNC(=O)c2ccc(Cl)cc2)n(C)c1=O` gave KCNK3 inh inactive.
For CCN(CC)C(=O)n1c(Cc2ccccc2)nc2ccccc21 the results were hERG rescue -9, KCNQ1 pot inactive, Kir21 block 0.01, KCNK9 block inactive, KCNQ1 inh inactive and KCNK3 inh inactive.
Screening CCC[C@@H](CN[C@@H](CNC)[C@H](C)CC)NCC1CCC(C(C)(C)C)CC1 (stereo partly drawn) returned hERG rescue -12, KCNQ1 pot inactive, Kir21 block -4.9, KCNK9 block inactive, KCNQ1 inh inactive and KCNK3 inh inactive.
COc1ccc2nc(SCC(=O)Nc3nccs3)[nH]c2c1 was read as hERG rescue -7, KCNQ1 pot inactive, Kir21 block 0.07, KCNK9 block inactive, KCNQ1 inh inactive and KCNK3 inh inactive.
Screening CCc1ccc(/C=C2\Oc3cc(OS(C)(=O)=O)ccc3C2=O)cc1 returned hERG rescue -5, KCNQ1 pot inactive, Kir21 block 0.23, KCNK9 block inactive, KCNQ1 inh inactive and KCNK3 inh inactive.
Screening CCOC(=O)C1C(=O)C=C(c2cccs2)CC1c1ccccc1 (stereo not drawn) returned hERG rescue -9, KCNQ1 pot inactive, Kir21 block -0.59, KCNK9 block inactive, KCNQ1 inh inactive and KCNK3 inh inactive.
`Cc1cc(NC(=O)CC2Oc3ccccc3NC2=O)ccc1Br` (stereo not drawn) gave hERG rescue -3, KCNQ1 pot inactive, Kir21 block -2.4, KCNK9 block inactive, KCNQ1 inh inactive and KCNK3 inh inactive.
Screening NC(=O)c1ccccc1OCc1nc2ccccc2s1 returned hERG rescue -14, KCNQ1 pot inactive, Kir21 block 1.7, KCNK9 block inactive, KCNQ1 inh inactive, KCNK3 inh inactive, KCNK9 block conf inactive, Kir21 sel inactive and KCNK9 uninduced inactive.
For O=c1c(Cc2ccc(Cl)cc2)c(O)ccn1Cc1cccc(Cl)c1 the results were hERG rescue -10, KCNQ1 pot inactive, Kir21 block -0.19, KCNK9 block inactive, KCNQ1 inh inactive, KCNK3 inh inactive, KCNK9 block conf inactive, Kir21 sel inactive and KCNK9 uninduced inactive.
`CCSC1=C(C#N)C(c2ccc(C)o2)CC(=O)N1` (stereo not drawn) gave hERG rescue -5, KCNQ1 pot inactive, Kir21 block -0.72, KCNK9 block inactive, KCNQ1 inh inactive and KCNK3 inh inactive.
For COc1ccccc1NC(=O)Nc1nn(C)c2cccc(OC)c12 the results were hERG rescue -11, KCNQ1 pot inactive, Kir21 block -0.3, KCNK9 block -11*, KCNQ1 inh inactive, KCNK3 inh inactive, KCNK9 block conf 48%*, Kir21 sel inactive and KCNK9 uninduced 27%*.
Screening O=C(N/N=C\c1cc([N+](=O)[O-])ccc1N1CCCC1)c1ccccn1 returned hERG rescue -5, KCNQ1 pot inactive, Kir21 block 0.38, KCNK9 block inactive, KCNQ1 inh inactive and KCNK3 inh inactive.
`COc1cc(NS(=O)(=O)c2ccc(N/C=C(\C#N)c3nc4cc(Cl)ccc4o3)cc2)nc(OC)n1` gave hERG rescue -8, KCNQ1 pot inactive, Kir21 block 0.21, KCNK9 block inactive, KCNQ1 inh inactive, KCNK3 inh inactive, KCNK9 block conf inactive, Kir21 sel inactive and KCNK9 uninduced inactive.
For Cc1onc(-c2ccc(Cl)cc2)c1-c1ccnn1S(=O)(=O)c1cccc(C(F)(F)F)c1 the results were hERG rescue -13, KCNQ1 pot inactive, Kir21 block 1.3, KCNK9 block -11*, KCNQ1 inh inactive, KCNK3 inh inactive, KCNK9 block conf 55%*, Kir21 sel inactive and KCNK9 uninduced 47%*.
Screening CCOc1ccc(OCCN2CCCCC2)cc1 returned hERG rescue -4, KCNQ1 pot inactive, Kir21 block -0.42, KCNK9 block inactive, KCNQ1 inh inactive and KCNK3 inh inactive.
Screening CC(=O)C1=C(O)C(=O)N(Cc2ccccc2)C1c1ccc(Br)cc1 (stereo not drawn) returned hERG rescue -11, KCNQ1 pot inactive, Kir21 block -0.09, KCNK9 block inactive, KCNQ1 inh inactive and KCNK3 inh inactive.
Screening CCOC(=O)COn1c(=O)c(-c2cccs2)[n+]([O-])c2ccccc21 returned hERG rescue -13, KCNQ1 pot inactive, Kir21 block -4.2, KCNK9 block -8.3*, KCNQ1 inh inactive, KCNK3 inh inactive, KCNK9 block conf 46%*, Kir21 sel inactive and KCNK9 uninduced 47%*.
For O=C(C1CCN(S(=O)(=O)c2ccc(Br)s2)CC1)N1CCc2ccccc21 the results were hERG rescue -11, KCNQ1 pot inactive, Kir21 block 0.31, KCNK9 block inactive, KCNQ1 inh inactive, KCNK3 inh inactive, KCNK9 block conf inactive, Kir21 sel inactive and KCNK9 uninduced inactive.
For CCN(CC(=O)NCc1ccc(F)cc1)CC(=O)NC1CCCC1 the results were hERG rescue -8, KCNQ1 pot inactive, Kir21 block -0.36, KCNK9 block inactive, KCNQ1 inh inactive and KCNK3 inh inactive.
